From ChEMBL document CHEMBL1124493, “Synthesis and tumor uptake of 5-82Br- and 5-131I-labeled 5-halo-1-(2-fluoro-2-deoxy-beta-D-ribofuranosyl)uracils” (J Med Chem, 1989)

How the values were obtained:
Mus musculus [1] = assay: Biodistribution of intravenously injected [82Br]-labeled compound in tumor of BDF1 female mice bearing subcutaneous Lewis lung carcinoma after 0.50 hours; type: ADME, organism-based; settings: in vivo, iv, 0.5 h
Mus musculus [2] = assay: Biodistribution of intravenously injected [82Br]-labeled compound in tumor of BDF1 female mice bearing subcutaneous Lewis lung carcinoma after 24 hours; type: ADME, organism-based; settings: in vivo, iv
Mus musculus [3] = assay: Biodistribution of intravenously injected [82Br]-labeled compound in bone of BDF1 female mice bearing subcutaneous Lewis lung carcinoma after 8 hours; type: ADME, organism-based, Bone element; settings: in vivo, iv
Outline: (§1)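 82Br-labeled nucleoside given intravenously to female BDF1 mice bearing subcutaneous Lewis lung carcinoma, at 47-130 μg carrying 20-60 kBq. Mice sacrificed at each time point. Wet-weighed tissues γ-counted. Values are percent injected dose per gram wet tissue, mean ± SD, n = 6.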

Mus musculus [4] = assay: Biodistribution of intravenously injected [82Br]-labeled compound in gut of BDF1 female mice bearing subcutaneous Lewis lung carcinoma after 0.50 hours; type: ADME, organism-based; settings: in vivo, iv, 0.5 h; outline: as §1
Mus musculus [5] = assay: Biodistribution of intravenously injected [82Br]-labeled compound in gut of BDF1 female mice bearing subcutaneous Lewis lung carcinoma after 4 hours; type: ADME, organism-based; settings: in vivo, iv
Outline: (§2)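 Female BDF1 mice with subcutaneous Lewis lung carcinoma given an iv injection of [82Br]-labelled nucleoside, 47-130 μg carrying 20-60 kBq 82Br. Tissues were excised, weighed wet and γ-counted. Values are percent injected dose per gram of wet tissue, mean ± standard deviation of six animals, with organ-to-tumour ratios derived.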

Mus musculus [6] = assay: Biodistribution of intravenously injected [82Br]-labeled compound in heart of BDF1 female mice bearing subcutaneous Lewis lung carcinoma after 0.50 hours; type: ADME, organism-based; settings: in vivo, iv, 0.5 h; outline: as §2
Mus musculus [7] = assay: Biodistribution of intravenously injected [82Br]-labeled compound in kidney of BDF1 female mice bearing subcutaneous Lewis lung carcinoma after 8 hours; type: ADME, organism-based; settings: in vivo, iv; outline: as §2
Mus musculus [8] = assay: Biodistribution of intravenously injected [82Br]-labeled compound in blood of BDF1 female mice bearing subcutaneous Lewis lung carcinoma after 2 hours; type: ADME, organism-based; settings: in vivo, iv; outline: as §1
Mus musculus [9] = assay: Biodistribution of intravenously injected [82Br]-labeled compound in blood of BDF1 female mice bearing subcutaneous Lewis lung carcinoma after 8 hours; type: ADME, organism-based; settings: in vivo, iv; outline: as §1
Mus musculus [10] = assay: Biodistribution of intravenously injected [82Br]-labeled compound in skin of BDF1 female mice bearing subcutaneous Lewis lung carcinoma after 0.50 hours; type: ADME, organism-based, Zone of skin; settings: in vivo, iv, 0.5 h; outline: as §2
Mus musculus [11] = assay: Biodistribution of intravenously injected [82Br]-labeled compound in skin of BDF1 female mice bearing subcutaneous Lewis lung carcinoma after 4 hours; type: ADME, organism-based, Zone of skin; settings: in vivo, iv; outline: as §2
Mus musculus [12] = assay: Biodistribution of intravenously injected [82Br]-labeled compound in skin of BDF1 female mice bearing subcutaneous Lewis lung carcinoma after 8 hours; type: ADME, organism-based, Zone of skin; settings: in vivo, iv; outline: as §2
Mus musculus [13] = assay: Biodistribution of intravenously injected [82Br]-labeled compound in stomach of BDF1 female mice bearing subcutaneous Lewis lung carcinoma after 0.25 hours; type: ADME, organism-based; settings: in vivo, iv
Mus musculus [14] = assay: Biodistribution of intravenously injected [82Br]-labeled compound in skin of BDF1 female mice bearing subcutaneous Lewis lung carcinoma after 0.25 hours; type: ADME, organism-based, Zone of skin; settings: in vivo, iv; outline: as §2
Mus musculus [15] = assay: Biodistribution of intravenously injected [131I]-labeled compound in bone of BDF1 female mice bearing subcutaneous Lewis lung carcinoma after 1 hours; type: ADME, organism-based, Bone element; settings: in vivo, iv
Outline: (§3)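 Female BDF1 mice bearing subcutaneous Lewis lung carcinoma received a single intravenous dose of 0.5-1.8 μg of the 131I-labeled nucleoside (55-110 kBq). They were sacrificed at set times, and tissues were weighed wet and γ-counted. Activity is expressed as percent of injected dose per gram of wet tissue, given as mean ± standard deviation for six animals.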

Mus musculus [16] = assay: Biodistribution of intravenously injected [131I]-labeled compound in bone of BDF1 female mice bearing subcutaneous Lewis lung carcinoma after 2 hours; type: ADME, organism-based, Bone element; settings: in vivo, iv; outline: as §3
Mus musculus [17] = assay: Biodistribution of intravenously injected [131I]-labeled compound in blood of BDF1 female mice bearing subcutaneous Lewis lung carcinoma after 1 hours; type: ADME, organism-based; settings: in vivo, iv; outline: as §3
Mus musculus [18] = assay: Biodistribution of intravenously injected [82Br]-labeled compound in blood of BDF1 female mice bearing subcutaneous Lewis lung carcinoma after 4 hours; type: ADME, organism-based; settings: in vivo, iv, in the assay text read “[131I]-labeled” for “[82Br]-labeled”
Mus musculus [19] = assay: Biodistribution of intravenously injected [131I]-labeled compound in gut of BDF1 female mice bearing subcutaneous Lewis lung carcinoma after 0.50 hours; type: ADME, organism-based; settings: in vivo, iv, 0.5 h; outline: as §3
Mus musculus [20] = assay: Biodistribution of intravenously injected [131I]-labeled compound in gut of BDF1 female mice bearing subcutaneous Lewis lung carcinoma after 1 hours; type: ADME, organism-based; settings: in vivo, iv; outline: as §3
Mus musculus [21] = assay: Biodistribution of intravenously injected [131I]-labeled compound in heart of BDF1 female mice bearing subcutaneous Lewis lung carcinoma after 24 hours; type: ADME, organism-based; settings: in vivo, iv; outline: as §3
Mus musculus [22] = assay: Biodistribution of intravenously injected [131I]-labeled compound in heart of BDF1 female mice bearing subcutaneous Lewis lung carcinoma after 0.50 hours; type: ADME, organism-based; settings: in vivo, iv, 0.5 h; outline: as §3
Mus musculus [23] = assay: Biodistribution of intravenously injected [131I]-labeled compound in kidney of BDF1 female mice bearing subcutaneous Lewis lung carcinoma after 8 hours; type: ADME, organism-based; settings: in vivo, iv; outline: as §3
Mus musculus [24] = assay: Biodistribution of intravenously injected [131I]-labeled compound in lung of BDF1 female mice bearing subcutaneous Lewis lung carcinoma after 0.25 hours; type: ADME, organism-based; settings: in vivo, iv; outline: as §3
Mus musculus [25] = assay: Biodistribution of intravenously injected [131I]-labeled compound in liver of BDF1 female mice bearing subcutaneous Lewis lung carcinoma after 24 hours; type: ADME, organism-based; settings: in vivo, iv; outline: as §3
Mus musculus [26] = assay: Biodistribution of intravenously injected [131I]-labeled compound in muscle of BDF1 female mice bearing subcutaneous Lewis lung carcinoma after 24 hours; type: ADME, organism-based, Muscle tissue; settings: in vivo, iv
Outline: (§4)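 Female BDF1 mice with subcutaneous Lewis lung carcinoma given i.v. 0.5-1.8 μg of 131I-labeled nucleoside (55-110 kBq). Killed at set times. Tissues weighed wet and γ-counted. Radioactivity expressed as percent injected dose per gram wet tissue, mean ± SD of six animals.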

Mus musculus [27] = assay: Biodistribution of intravenously injected [131I]-labeled compound in muscle of BDF1 female mice bearing subcutaneous Lewis lung carcinoma after 0.25 hours; type: ADME, organism-based, Muscle tissue; settings: in vivo, iv; outline: as §3
Mus musculus [28] = assay: Biodistribution of intravenously injected [131I]-labeled compound in stomach of BDF1 female mice bearing subcutaneous Lewis lung carcinoma after 1 hours; type: ADME, organism-based; settings: in vivo, iv; outline: as §4
Mus musculus [29] = assay: Biodistribution of intravenously injected [131I]-labeled compound in skin of BDF1 female mice bearing subcutaneous Lewis lung carcinoma after 0.50 hours; type: ADME, organism-based, Zone of skin; settings: in vivo, iv, 0.5 h; outline: as §4
Mus musculus [30] = assay: Biodistribution of intravenously injected [131I]-labeled compound in spleen of BDF1 female mice bearing subcutaneous Lewis lung carcinoma after 24 hours; type: ADME, organism-based; settings: in vivo, iv; outline: as §4
Mus musculus [31] = assay: Biodistribution of intravenously injected [131I]-labeled compound in stomach of BDF1 female mice bearing subcutaneous Lewis lung carcinoma after 4 hours; type: ADME, organism-based; settings: in vivo, iv; outline: as §4
Mus musculus [32] = assay: Biodistribution of intravenously injected [131I]-labeled compound in stomach of BDF1 female mice bearing subcutaneous Lewis lung carcinoma after 8 hours; type: ADME, organism-based; settings: in vivo, iv; outline: as §4
Mus musculus [33] = organism: Mus musculus; assay: Urinary iodide observed in BDF1 female mice bearing lewis lung tumor after 0-0.5 hr of injected [131I]-compound; type: functional, tissue-based; settings: Urine
Mus musculus [34] = organism: Mus musculus; assay: Urinary [131I]- compound observed in BDF1 female mice bearing lewis lung tumor after 6-7 hr of injected [131I]-compound; type: functional, tissue-based; settings: Urine
Mus musculus [35] = organism: Mus musculus; assay: Urinary [131I]5-iodouracil observed in BDF1 female mice bearing lewis lung tumor after 0-0.5 hr of injected [131I]-compound; type: functional, tissue-based; settings: Urine
Mus musculus [36] = organism: Mus musculus; assay: Urinary [131I]5-iodouracil observed in BDF1 female mice bearing lewis lung tumor after 24 hr of injected [131I]-compound; type: functional, tissue-based; settings: Urine
Mus musculus [37] = assay: Biodistribution of intravenously injected [131I]-labeled compound in tumor of BDF1 female mice bearing subcutaneous Lewis lung carcinoma after 2 hours; type: ADME, organism-based; settings: in vivo, iv; outline: as §4
Mus musculus [38] = assay: Biodistribution of intravenously injected [131I]-labeled compound in tumor of BDF1 female mice bearing subcutaneous Lewis lung carcinoma after 4 hr; type: ADME, organism-based; settings: in vivo, iv; outline: as §4

Compound: O=c1[nH]c(=O)n([C@H]2O[C@@H](CO)[C@H](O)[C@H]2F)cc1Br
- Injected dose/g (Mus musculus [1]): 0.95%
- Injected dose/g (Mus musculus [2]): 0.32%
- Injected dose/g (Mus musculus [3]): 0.23%
- Injected dose/g (Mus musculus [4]): 0.72%
- Injected dose/g (Mus musculus [5]): 0.28%
- Injected dose/g (Mus musculus [6]): 0.76%
- Injected dose/g (Mus musculus [7]): 0.53%
- Injected dose/g (Mus musculus [8]): 0.79%
- Injected dose/g (Mus musculus [9]): 0.72%
- Injected dose/g (Mus musculus [10]): 0.72%
- Injected dose/g (Mus musculus [11]): 0.31%
- Injected dose/g (Mus musculus [12]): 0.34%
- Injected dose/g (Mus musculus [13]): 1.29%
- Injected dose/g (Mus musculus [14]): 1.39%

Compound: O=c1[nH]c(=O)n([C@@H]2O[C@H](CO)[C@@H](O)[C@H]2F)cc1I
- Injected dose/g (Mus musculus [15]): 1.5%
- Injected dose/g (Mus musculus [16]): 1.2%
- Injected dose/g (Mus musculus [17]): 13.3%
- Injected dose/g (Mus musculus [18]): 8.5%
- Injected dose/g (Mus musculus [19]): 2.8%
- Injected dose/g (Mus musculus [20]): 2.5%
- Injected dose/g (Mus musculus [21]): 0.1%
- Injected dose/g (Mus musculus [22]): 6.4%
- Injected dose/g (Mus musculus [23]): 4.1%
- Injected dose/g (Mus musculus [24]): 7.9%
- Injected dose/g (Mus musculus [25]): 0.1%
- Injected dose/g (Mus musculus [26]): 0.03%
- Injected dose/g (Mus musculus [27]): 2.5%
- Injected dose/g (Mus musculus [28]): 4.5%
- Injected dose/g (Mus musculus [29]): 3.8%
- Injected dose/g (Mus musculus [30]): 0.5%
- Injected dose/g (Mus musculus [31]): 5.7%
- Injected dose/g (Mus musculus [32]): 5.3%
- Radioactive constituents (Mus musculus [33]): 4.7%
- Radioactive constituents (Mus musculus [34]): 60.2%
- Radioactive constituents (Mus musculus [35]): 1.8%
- Radioactive constituents (Mus musculus [36]): 0%
- Injected dose/g (Mus musculus [37]): 3.8%
- Injected dose/g (Mus musculus [38]): 3.3%
